The MIC is the lowest concentration found to suppress growth. A low value points to a more susceptible organism.

In brackets after ≈: the same amount, converted by molar mass.

Assay type in all cases: functional
The subject of assay [1] is Acinetobacter baumannii. In words: Antimicrobial activity against carbapenem-resistant Acinetobacter baumannii isolate A2 by Etest method. In a few lines: (§1)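 Etest strips on Mueller-Hinton agar, incubated at 37°C; MIC read from strip for clinical A. baumannii isolates A1 and A2 (clonally related, genotyped by ApaI PFGE).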
The subject of assay [2] is Acinetobacter baumannii. In words: Antimicrobial activity against bla OXA-66 gene-deficient Acinetobacter baumannii isolate A2 by Etest method. In a few lines: as §1
Assay [3] has as its system Acinetobacter baumannii. In words: Antimicrobial activity against carbapenem-susceptible Acinetobacter baumannii isolate A1 by Etest method. In a few lines: as §1

As for `CC(C)(O/N=C(\C(=O)N[C@@H]1C(=O)N2C(C(=O)[O-])=C(C[n+]3ccccc3)CS[C@H]12)c1csc(N)n1)C(=O)O` [CEFTAZIDIME], the MIC in the assay with Acinetobacter baumannii [1], in the assay with Acinetobacter baumannii [2] and against Acinetobacter baumannii [3] was 128 µg/mL (≈ 234 µM) each time.
Take `C[C@@H](O)[C@H]1C(=O)N2C(C(=O)O)=C(SCCNC=N)C[C@H]12` [IMIPENEM ANHYDROUS]: the figures for the MIC against Acinetobacter baumannii [1], against Acinetobacter baumannii [2] and with Acinetobacter baumannii [3] were 4 µg/mL (≈ 13.4 µM), 0.5 µg/mL (≈ 1.67 µM) and 2 µg/mL (≈ 6.68 µM), respectively.
Turning to `C[C@@H](O)[C@H]1C(=O)N2C(C(=O)O)=C(S[C@@H]3CN[C@H](C(=O)N(C)C)C3)[C@H](C)[C@H]12` [MEROPENEM], the MIC in the assay with Acinetobacter baumannii [1] was determined as 6 µg/mL (≈ 15.6 µM); with Acinetobacter baumannii [2] it was 0.5 µg/mL (≈ 1.3 µM); in the assay on Acinetobacter baumannii [3] it was 3 µg/mL (≈ 7.82 µM).
Regarding `CO[C@H]1/C=C/O[C@@]2(C)Oc3c(C)c(O)c4c(O)c(c(/C=N/N5CCN(C)CC5)c(O)c4c3C2=O)NC(=O)/C(C)=C\C=C\[C@H](C)[C@H](O)[C@@H](C)[C@@H](O)[C@@H](C)[C@H](OC(C)=O)[C@@H]1C` [RIFAMPIN], the MIC in the assay with Acinetobacter baumannii [1] was found to be 8 µg/mL (≈ 9.72 µM); in the assay on Acinetobacter baumannii [2], 128 µg/mL (≈ 156 µM); with Acinetobacter baumannii [3], 8 µg/mL (≈ 9.72 µM).
